Results: ChEMBL document CHEMBL1131181, “Abasic analogues of TSAO-T as the first sugar derivatives that specifically inhibit HIV-1 reverse transcriptase” (J Med Chem, 1998)

How the values were obtained:
MT4 [1] = experiment: Cytostatic concentration test against mock infected human cells of MT-4 cell line; assay type: functional
Outline: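 MT-4 cells at 5 × 10⁵ cells/mL, mock-infected, combined with compound dilutions and held 5 days at 37 °C. Viable cells were counted in a blood-cell-counting chamber after Trypan blue staining. CC₅₀ is the concentration that cuts the viable cell number by 50%.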

MT4 [2] = experiment: compound was tested for antiviral activity against HIV-2 ([…]) in MT-4 cell line, activity expressed as concentration required to protect 50% of the virus-infected cells against destruction by the virus.; assay type: functional, cell-based; conditions: Homo sapiens
[3] = test system: Human immunodeficiency virus 1; experiment: compound was tested for antiviral activity against HIV-1 (3B) in MT-4 cell line, activity expressed as concentration required to protect 50% of the virus-infected cells against destruction by the virus.; assay type: functional, organism-based; conditions: Human immunodeficiency virus 1, MT4
CCRF-CEM = experiment: compound was tested for cytostatic concentration against mock infected cells of CEM cell line; assay type: functional; conditions: Homo sapiens
Outline: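 Uninfected CEM cells at 250 000 cells/mL were cultured with compound dilutions for 4 days at 37 °C. CC₅₀ is the concentration that inhibits CEM cell proliferation by 50%.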

[4] = test system: Human immunodeficiency virus 1; experiment: In vitro antiviral activity against HIV-1 (IIIB) in CEM (human leukemia) cells.; assay type: functional, organism-based; conditions: Human immunodeficiency virus 1, CCRF-CEM
Outline: (§1)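 CEM cells at 250 000 cells/mL were infected with HIV-1(III_B) or HIV-2(ROD) at 100 CCID₅₀/mL, then added to compound dilutions. After 4 days at 37 °C, cultures were scored for syncytium formation. EC₅₀ is the concentration that inhibits syncytium formation by 50%.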

[5] = test system: Human immunodeficiency virus 2; experiment: In vitro antiviral activity against HIV-2 (ROD) in CEM (human leukemia) cells.; assay type: functional, organism-based; conditions: Human immunodeficiency virus 2, CCRF-CEM; outline: as §1

Structure (SMILES) | CC50 (MT4 [1]) [µM] | EC50 (MT4 [2]) [µM] | EC50 [3] [µM] | CC50 (CCRF-CEM) [µM] | EC50 [4] [µM] | EC50 [5] [µM]
COC1OC(CO[Si](C)(C)C(C)(C)C)C2(OS(=O)(=O)C=C2N)C1O[Si](C)(C)C(C)(C)C (stereo not given) | > 200 | > 200 | 21 |  |  | 
CCNC(=O)N[C@@H]1O[C@H](CO[Si](C)(C)C(C)(C)C)[C@@]2(OS(=O)(=O)C=C2N)[C@H]1O[Si](C)(C)C(C)(C)C.CCNC(=O)N[C@H]1O[C@H](CO[Si](C)(C)C(C)(C)C)[C@@]2(OS(=O)(=O)C=C2N)[C@H]1O[Si](C)(C)C(C)(C)C | 19 | > 10 | > 10 | 20 | > 10 | > 10
CC(C)(C)[Si](C)(C)OC[C@H]1O[C@@H](OCc2ccccc2)[C@H](O[Si](C)(C)C(C)(C)C)[C@]12OS(=O)(=O)C=C2N | 12 | > 6.4 | 4.9 | 11 | > 6.4 | > 6.4
CC(C)(C)[Si](C)(C)OC[C@H]1O[C@H](NC(=O)Nc2ccccc2)[C@H](O[Si](C)(C)C(C)(C)C)[C@]12OS(=O)(=O)C=C2N | 4.3 | > 2 | 0.59 | 4.2 | 0.65 | > 2
CC(C)(C)[Si](C)(C)OC[C@H]1O[C@H](NC(=O)NC(=O)c2ccccc2)[C@H](O[Si](C)(C)C(C)(C)C)[C@]12OS(=O)(=O)C=C2N | > 250 | > 250 | > 250 | 24 | > 250 | > 250
CSc1ccc(NC(=O)N[C@@H]2O[C@H](CO[Si](C)(C)C(C)(C)C)[C@@]3(OS(=O)(=O)C=C3N)[C@H]2O[Si](C)(C)C(C)(C)C)cc1 | 29 | > 10 | 4.5 | 22 | 5 | > 10
COC(=O)c1ccccc1NC(=O)N[C@H]1O[C@H](CO[Si](C)(C)C(C)(C)C)[C@@]2(OS(=O)(=O)C=C2N)[C@H]1O[Si](C)(C)C(C)(C)C | 26 | > 10 | 5.3 | 22 | 4.5 | > 10
C=C(C)C(=O)NC(=O)N[C@@H]1O[C@H](CO[Si](C)(C)C(C)(C)C)[C@@]2(OS(=O)(=O)C=C2N)[C@H]1O[Si](C)(C)C(C)(C)C | 8.6 | > 6.5 | 0.59 | 6.1 | 0.56 | > 6.5
CC(C)(C)[Si](C)(C)OC[C@H]1O[C@@H](NC(N)=O)[C@H](O[Si](C)(C)C(C)(C)C)[C@]12OS(=O)(=O)C=C2N | > 250 | > 250 | 90 | > 250 | 90 | > 50
CC(=O)N[C@H]1O[C@H](CO[Si](C)(C)C(C)(C)C)[C@@]2(OS(=O)(=O)C=C2N)[C@H]1O[Si](C)(C)C(C)(C)C | 16 | > 8 | > 8 |  | > 8 | > 8
COC(=O)c1ccccc1NC(=O)N[C@@H]1O[C@H](CO[Si](C)(C)C(C)(C)C)[C@@]2(OS(=O)(=O)C=C2N)[C@H]1O[Si](C)(C)C(C)(C)C | 17 | > 2 | 3.1 | 3.8 | > 2 | > 2
CC(C)(C)[Si](C)(C)OC[C@H]1O[C@@H](NC(=O)Nc2ccccc2)[C@H](O[Si](C)(C)C(C)(C)C)[C@]12OS(=O)(=O)C=C2N | 14 | > 10 | 5.1 | 10 | > 10 | > 10
CC(C)(C)[Si](C)(C)OC[C@H]1O[C@@H](NC(=O)NC(=O)c2ccccc2)[C@H](O[Si](C)(C)C(C)(C)C)[C@]12OS(=O)(=O)C=C2N | 90 | > 50 | 16 | 48 | 7 | > 50
C=C(C)C(=O)NC(=O)N[C@H]1O[C@H](CO[Si](C)(C)C(C)(C)C)[C@@]2(OS(=O)(=O)C=C2N)[C@H]1O[Si](C)(C)C(C)(C)C | 2.7 | > 1.3 | > 1.3 | 6.4 | > 6.5 | > 6.5
CSc1ccc(NC(=O)N[C@H]2O[C@H](CO[Si](C)(C)C(C)(C)C)[C@@]3(OS(=O)(=O)C=C3N)[C@H]2O[Si](C)(C)C(C)(C)C)cc1 | 17 | > 10 | 4.2 | 6.4 | > 2 | > 2
CC(C)(C)[Si](C)(C)OC[C@H]1O[C@@H](OCc2ccccc2)[C@H](O[Si](C)(C)C(C)(C)C)[C@@]12OS(=O)(=O)C=C2N | 13 | > 6.4 | 4.6 | 11 | > 6.4 | > 6.4
CC(=O)N[C@@H]1O[C@H](CO[Si](C)(C)C(C)(C)C)[C@@]2(OS(=O)(=O)C=C2N)[C@H]1O[Si](C)(C)C(C)(C)C | 13 | > 8 | 2.6 |  | 2.6 | > 8
CC(C)(C)[Si](C)(C)OC[C@H]1O[C@H](NC(N)=O)[C@H](O[Si](C)(C)C(C)(C)C)[C@]12OS(=O)(=O)C=C2N | > 250 | > 250 | > 250 | 203 | 57 | > 50
CC(C)(C)[Si](C)(C)OC[C@H]1O[C@@H](n2ccc(=O)[nH]c2=O)[C@H](O[Si](C)(C)C(C)(C)C)C12OS(=O)(=O)C=C2N (stereo not given in full) | 13 | > 20 | 0.18 |  |  | 
Cc1cn([C@@H]2O[C@H](CO[Si](C)(C)C(C)(C)C)C3(OS(=O)(=O)C=C3N)[C@H]2O[Si](C)(C)C(C)(C)C)c(=O)[nH]c1=O (stereo not given in full) | 14 | > 20 | 0.06 |  | 0.06 | > 20
CC(C)(C)[Si](C)(C)OC[C@H]1O[C@@H](N=[N+]=[N-])[C@H](O[Si](C)(C)C(C)(C)C)[C@]12OS(=O)(=O)C=C2N | > 200 | > 200 | > 200 | > 200 | > 200 | > 200
CC(C)(C)[Si](C)(C)OC[C@H]1O[C@@H](NC(=S)Nc2ccccc2)[C@H](O[Si](C)(C)C(C)(C)C)[C@]12OS(=O)(=O)C=C2N | 3.7 | > 2 | > 2 | 4.1 | > 2 | > 2
CC(C)(C)[Si](C)(C)OC[C@H]1O[C@@H](N)[C@H](O[Si](C)(C)C(C)(C)C)[C@]12OS(=O)(=O)C=C2N | 21 | > 10 | > 10 | 16 | > 10 | > 10
CC(=O)NC(=O)N[C@@H]1O[C@H](CO[Si](C)(C)C(C)(C)C)[C@@]2(OS(=O)(=O)C=C2N)[C@H]1O[Si](C)(C)C(C)(C)C | 26 | > 10 | 0.89 | 15 | 0.65 | > 10
CC(C)(C)[Si](C)(C)OC[C@H]1O[C@@H](N2CCC(=O)NC2=O)[C@H](O[Si](C)(C)C(C)(C)C)[C@]12OS(=O)(=O)C=C2N | 21 | > 2 | 0.92 | 19 | 0.31 | 
